In data set [1] the target is Prothrombin (Homo sapiens, UniProt P00734). The data set is described as follows: Inhibition of thrombin.
Data set [2] concerns Plasma. The data set is described as follows: Anticoagulant potency in human plasma assessed as concentration required to double activated partial thromboplastin time. The data set is classed as functional, cell-free.
A short description of data set [3]: Inhibition of trypsin.
Data set [4] in a line: Selectivity for thrombin over trypsin.
The subject of data set [5] is Rattus norvegicus. As to the kind of experiment: Antithrombotic activity against ferric chloride induced thrombosis in rat at 10 ug/kg/min, iv. The class given is functional, organism-based. In a few lines:
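Ferric chloride-induced thrombosis in rats, with compound given by intravenous infusion at 10 µg/kg/min. Read-out is the number of animals with vessel occlusion out of 6.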

The nature of data set [6]: Half life in dog at 1 mg/kg, po. The class given is ADME, organism-based, Canis lupus familiaris. The arrangement: dose 1 mg/kg, route oral. The settings on record: in vivo.
Data set [7] in a line: Half life in dog at 0.5 mg/kg, po. The data set is classed as ADME, organism-based, Canis lupus familiaris. The arrangement: dose 0.5 mg/kg, route oral. The following applies: in vivo.
A short description of data set [8]: Cmax in dog at 0.5 mg/kg, po. The data set is classed as ADME, organism-based, Canis lupus familiaris. The arrangement: dose 0.5 mg/kg, route oral. The settings on record: in vivo.
For data set [9], the system named is Canis familiaris. The data set is described as follows: (§1) Half life in dog at 5 mg/kg, po. The class given is ADME, organism-based, Canis lupus familiaris. The settings on record: in vivo. Details: dose 5 mg/kg, route oral.
Data set [10] can be described thus: Cmax in dog at 5 mg/kg, po. The data set is classed as ADME, organism-based, Canis lupus familiaris. Details: dose 5 mg/kg, route oral. The settings on record: in vivo.
The nature of data set [11]: Cmax in rhesus monkey at 5 mg/kg, po. The arrangement: dose 5 mg/kg, route oral. The following applies: in vivo. The class given is ADME, organism-based, Macaca mulatta.
A short description of data set [12]: Half life in rhesus monkey at 5 mg/kg, po. The class given is ADME, organism-based, Macaca mulatta. The arrangement: dose 5 mg/kg, route oral. The settings on record: in vivo.
The nature of data set [13]: as §1. The class given is ADME, organism-based, Canis lupus familiaris. Details: dose 5 mg/kg, route oral. The following applies: in vivo.

Activity calls are given as the source filed them. The rule behind the calls is not given here.

Take `Cc1ncn(CC(=O)NC(C)(C)C)c1Cn1c(C)ccc(NS(=O)(=O)Cc2ccccc2)c1=O`: the results for the Ki in data set [1] and in [3] were 0.00036 µM and 68 µM, respectively. In addition, the Activity in data set [2] is 0.52 µM. Moreover, in data set [4], the Selectivity ratio amounted to 190000.
Regarding `Cc1ncn(CC(=O)NN2CCCCC2)c1Cn1c(C)ccc(NS(=O)(=O)Cc2ccccc2)c1=O`, the Ki – broadly, the equilibrium dissociation constant of an inhibitor or competing ligand from its target – in data set [1] was found to be 0.00065 µM; in [3] it was 56 µM. Also, in [2], the Activity amounted to 0.37 µM. Besides, the outcome in [5] was inactive. Besides, in data set [4], the Selectivity ratio came to 86000.
Regarding `Cc1ncn(CC(=O)NC(C)(C)CN)c1Cn1c(C)ccc(NS(=O)(=O)Cc2ccccc2)c1=O`, the Ki in [1] is 0.0003 µM; in data set [3], 70 µM. Also, the Activity in [2] was found to be 0.32 µM. Besides, the Selectivity ratio in data set [4] turned out to be 233000.
For `Cc1ncn(CC(=O)NC2CCCNC2)c1Cn1c(C)ccc(NS(=O)(=O)Cc2ccccc2)c1=O` (stereo unspecified), the Ki in data set [1] is 0.00031 µM; in data set [3], 110 µM. Also, the Activity in data set [2] worked out at 0.35 µM. Moreover, the result in data set [5] was inactive. The Selectivity ratio in [4] stood at 355000.
Take `Cc1ncn(CC(=O)NCC(F)(F)F)c1Cn1c(C)ccc(NS(=O)(=O)Cc2ccccc2)c1=O`: the Ki in [1] worked out at 0.00083 µM; in data set [3] it was 49 µM. Also, the Activity in data set [2] was 0.53 µM. Also, the Selectivity ratio in [4] was 59000.
As to `Cc1ncn(CC(=O)NCCN)c1Cn1c(C)ccc(NS(=O)(=O)Cc2ccccc2)c1=O`, the Ki in [1] is 0.0009 µM; in data set [3] it was 85 µM. Further, in data set [2], the Activity was found to be 0.39 µM. The result in data set [5] was inactive. In data set [4], the Selectivity ratio worked out at 94000.
As for `CCC(C)(C)NC(=O)Cn1cnc(C)c1Cn1c(C)ccc(NS(=O)(=O)Cc2ccccc2)c1=O`, the Ki stood at 0.00019 µM in data set [1] and 34 µM in [3]. The Activity in data set [2] amounted to 0.56 µM. In data set [4], the Selectivity ratio was determined as 180000.
Consider `Cc1nc[nH]c1CNC(=O)Cn1c(C)ccc(NS(=O)(=O)Cc2ccccc2)c1=O`, for which, in [2], the Activity came out at 1.1 µM. Besides, the Ki in data set [3] was 43 µM.
Regarding `Cc1ncn(CC(=O)NN2CCOCC2)c1Cn1c(C)ccc(NS(=O)(=O)Cc2ccccc2)c1=O`, the Ki in [1] turned out to be 0.0019 µM; in data set [3] it was 101 µM. The Activity in data set [2] worked out at 0.51 µM. Besides, in [4], the Selectivity ratio is 53000.
On to `Cc1ncn(CC(=O)NCCO)c1Cn1c(C)ccc(NS(=O)(=O)Cc2ccccc2)c1=O`, for which the Ki amounted to 0.0024 µM in data set [1] and 115 µM in data set [3]. Also, the Activity in [2] is 0.85 µM. In addition, the Selectivity ratio in data set [4] came to 48000.
For the molecule `CCNC(=O)Cn1cnc(C)c1Cn1c(C)ccc(NS(=O)(=O)Cc2ccccc2)c1=O`, the Ki amounted to 0.002 µM in data set [1] and 137 µM in data set [3]. In addition, the Activity in data set [2] was 0.7 µM. Also, the Selectivity ratio in [4] worked out at 70000.
For the molecule `Cc1nc(N)ccc1CNC(=O)Cn1c(C)ccc(NS(=O)(=O)Cc2ccccc2)c1=O` [L-374087], the half-life (usually the time in which the quantity being followed falls by half) in [6] is 2.5 h; in data set [7], 3.8 h. The Activity in data set [2] is 0.21 µM. Moreover, in [3], the Ki was determined as 3.2 µM. In data set [8], the Cmax (commonly the highest concentration seen after dosing) came out at 2 µM. Further, the Selectivity ratio in [4] worked out at 6400. Moreover, the t1/2 in [9] worked out at 2.5 h.
Take `Cc1ncn(CC(=O)NCC(C)(C)N)c1Cn1c(C)ccc(NS(=O)(=O)Cc2ccccc2)c1=O`: the Ki is 0.00068 µM in data set [1] and 80 µM in [3]. For the same molecule, in data set [2], the Activity is 0.26 µM. The Selectivity ratio in data set [4] was found to be 118000.
`Cc1ncn(CC(=O)NCC2CC2)c1Cn1c(C)ccc(NS(=O)(=O)Cc2ccccc2)c1=O`: the Ki in [1] was determined as 0.0011 µM; in data set [3], 57 µM. Moreover, the Selectivity ratio in data set [4] was found to be 52000.
On to `Cc1ncn(CC(=O)NN2CC(O)C2)c1Cn1c(C)ccc(NS(=O)(=O)Cc2ccccc2)c1=O`, for which the values for the Ki in data set [1] and in [3] were 0.0028 µM and 167 µM, respectively. Besides, the Activity in data set [2] was found to be 0.66 µM. Moreover, in data set [4], the Selectivity ratio turned out to be 48000.
`Cc1ncn(CC(=O)NC2CC2)c1Cn1c(C)ccc(NS(=O)(=O)Cc2ccccc2)c1=O`: the Ki in data set [1] amounted to 0.0018 µM; in [3], 185 µM. Moreover, the Activity in data set [2] is 0.68 µM. The Selectivity ratio in data set [4] was determined as 103000.
As to `Cc1ncn(CC(=O)OC(C)(C)C)c1Cn1c(C)ccc(NS(=O)(=O)Cc2ccccc2)c1=O`, the Ki in data set [1] turned out to be 0.00048 µM; in [3], 50 µM. In data set [4], the Selectivity ratio was 104000.
Regarding `Cc1ncn(CC(=O)NC2CC(N)C2)c1Cn1c(C)ccc(NS(=O)(=O)Cc2ccccc2)c1=O` (stereo unspecified), the Ki in data set [1] was determined as 0.003 µM; in [3], 122 µM. In addition, the Activity in [2] was 0.65 µM. Besides, the Selectivity ratio in [4] came out at 41000.
In the case of `Cc1ncn(CC(=O)NC2CCCNC2)c1CNC(=O)Cn1c(C)cnc(NCCc2ccccc2)c1=O` (stereo unspecified), the Ki in data set [1] was 0.0012 µM; in data set [3], 18 µM. Also, the Cmax in [10] came to 1.46 µM; in data set [11], 0.36 µM. Besides, the Activity in data set [2] is 0.7 µM. Also, the half-life is 1.1 h in data set [12] and 1.6 h in [13].
